{
  "source": "ChEMBL document CHEMBL1136924",
  "about": "(J Med Chem, 2009)",
  "key": {"[1]": {"biological_target": "T1, 5-hydroxytryptamine receptor 3A (Cavia porcellus) (UniProt O70212)", "T1 sequence (whole entry)": "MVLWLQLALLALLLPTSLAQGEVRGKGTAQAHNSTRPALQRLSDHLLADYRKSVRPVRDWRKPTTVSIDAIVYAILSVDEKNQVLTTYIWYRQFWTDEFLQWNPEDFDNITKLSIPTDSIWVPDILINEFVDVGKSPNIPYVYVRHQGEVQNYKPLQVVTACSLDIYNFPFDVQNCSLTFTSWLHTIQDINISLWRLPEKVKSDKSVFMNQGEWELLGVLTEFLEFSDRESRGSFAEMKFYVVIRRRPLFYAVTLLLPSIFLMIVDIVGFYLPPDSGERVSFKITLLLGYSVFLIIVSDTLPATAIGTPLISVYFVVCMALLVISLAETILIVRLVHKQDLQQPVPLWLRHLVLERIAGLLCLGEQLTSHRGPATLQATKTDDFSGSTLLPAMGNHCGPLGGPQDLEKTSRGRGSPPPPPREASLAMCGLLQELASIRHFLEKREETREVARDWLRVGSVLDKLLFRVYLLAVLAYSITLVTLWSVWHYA", "assay": "Agonist activity at 5HT3 receptor in spontaneously beating guinea pig right atrium assessed as positive chronotropic potency", "type": "functional, tissue-based", "conditions": "Cardiac atrium", "in_short": "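Isolated guinea pig atria in PSS (Tyrode) with ketanserin 1 µM, 95% O2-5% CO2, pH 7.4, 35 °C. Right atrium beating spontaneously (rate); left atrium paced 1 Hz, 0.6-0.8 ms pulses near 50% threshold (force). Isometric recording after 45-60 min stabilization.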"}, "[2]": {"assay": "Plasma concentration in CD1 albino mouse at 20 mg/kg, ip after 15 mins", "type": "ADME, organism-based", "design": "dose 20 mg/kg, route intraperitoneal", "in_short": "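Male CD1 mice (25-30 g) given ip 5 or 20 mg/kg, killed at set times; trunk blood plasma and brain collected. Solid-phase C18 extraction with internal standard, HPLC-UV at 240 nm. Quantification limits about 0.25 nmol/mL plasma, 0.5 nmol/g brain. Three mice per point. Half-life 0.693/β; clearance dose·F/AUC.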"}, "[3]": {"system": "Rattus norvegicus", "assay": "Agonist activity at 5HT3 receptor in urethane-anesthetized Sprague-Dawley rat assessed as induction of bradycardia at 50 ug/kg, iv measured after 5 to 30 mins post-treatment by von Bezold-Jarisch reflex test relative to 40 ug/kg, iv 1-phenylbiguanide", "type": "functional"}, "[4]": {"system": "Rattus norvegicus", "assay": "Partial agonist activity at 5HT3 receptor in iv dosed urethane-anesthetized Sprague-Dawley rat assessed as induction of bradycardia measured after 5 to 30 mins post-treatment by von Bezold-Jarisch reflex test", "type": "functional", "conditions": "read-out: ID50 (the source's name)"}, "[5]": {"biological_target": "T2, 5-hydroxytryptamine receptor 3A (Cavia porcellus, UniProt O70212)", "T2 sequence (O70212 whole entry)": "T1 sequence (whole entry)", "assay": "Antagonist activity at 5HT3 receptor in spontaneously beating guinea pig right atrium assessed as inhibition of serotonin-induced maximum response by noncompetitive binding assay", "type": "tissue-based, Cardiac atrium", "in_short": "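Spontaneously beating guinea pig right atrium; 5-HT concentration-response curves (0.001-1.0 µM) before and after 30 min antagonist exposure at three concentrations. IC50 is inhibition of 50% of maximal 5-HT response, Probit analysis, n = 4-6.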"}},
  "data": [
    {"smiles": "N[C@@H](CN1CCN(c2nc3cc(F)ccc3n3cccc23)CC1)C(=O)O", "values": [
      {"measurement": "pD2", "setting": "[1]", "value": 5.98},
      {"measurement": "concentration at 0.25 h", "setting": "[2]", "value": 12, "unit": "µM"}
    ]},
    {"smiles": "N/C(CN1CCN(c2nc3cc(F)ccc3n3cccc23)CC1)=N\\O", "values": [
      {"measurement": "Activity", "setting": "[3]", "value": 60, "unit": "%"},
      {"measurement": "ED50", "setting": "[4]", "value": 0.03, "unit": "mg/kg"},
      {"measurement": "IC50", "setting": "[5]", "value": 5.75, "unit": "µM"}
    ]}
  ]
}
